Experimental data collected from several papers.
Lines come from different studies, so protocols differ.
Target: Serine/threonine-protein kinase 33 (STK33, Homo sapiens, UniProt Q9BYT3)

| SMILES | observed | method | concentration | remaining binding [%] |
| --- | --- | --- | --- | --- |
| Cc1cnn2ncc(-c3ccnc(N(C)C)n3)c2c1 | binding | – | 1 µM | 100 |
| CCN1CCN(Cc2ccc(C(=O)Nc3ccc(C)c(Oc4ccc5c(c4)CC(=O)N5)c3)cc2C(F)(F)F)CC1 | binding | competition with immobilised ligand | 1 µM | 100 |
| CC(=O)N1CCC(c2ccc(C(=O)NC3=NCCN3)cc2C(F)(F)F)CC1 | cell-free assay | competition with immobilised ligand | 1 µM | 100 |
| N[C@H]1CCN(c2nccc(-c3cnn4ncccc34)n2)C1 | binding | – | 1 µM | 0 |
| O=C(NCc1ncc(C(F)(F)F)cc1Cl)c1ccc2c(c1)C1(CCS(=O)(=O)CC1)[C@H](C1CC1)N2S(=O)(=O)c1ccc(F)cc1 | cell-free assay | competition with immobilised ligand | 1 µM | 100 |
| CNC(=O)c1ccccc1Nc1cc(Nc2ccc(N3CCOCC3)cc2OC)ncc1C(F)(F)F | binding | competition with immobilised ligand | 1 µM | < 10 |
| O=C(NCCCN1CCOCC1)c1ccc(Nc2nccc(-c3cc4ccccc4s3)n2)cc1 | binding | competition with immobilised ligand | 1 µM | 80 |
| CN(c1ccnc(CNc2nc(Nc3ccc4c(c3)CC(=O)N4)ncc2C(F)(F)F)n1)S(C)(=O)=O | cell-free assay | competition with immobilised ligand | 1 µM | 15 |
| O=C(NCC1CCOCC1)c1n[nH]cc1NC(=O)c1c(F)cccc1F | binding | competition with immobilised ligand | 1 µM | 79 |
| O=C(NCCCN1CCOCC1)c1ccc(Nc2ncc(Cl)c(-c3ccc(Cl)s3)n2)cc1 | binding | competition with immobilised ligand | 1 µM | 68 |
| O=C(Nc1ccc(Oc2ccc(F)cc2)cc1)N1CCc2ncccc2[C@H]1c1ccc(F)cc1 | cell-free assay | competition with immobilised ligand | 1 µM | 50 |
| C[C@H]1CCN(c2nccc(-c3cnn4ncccc34)n2)C1 | binding | – | 1 µM | 100 |
| CC(=O)C1=C(C)N(c2cccc(C(F)(F)F)c2)C(=O)N[C@@H]1c1ccc(C#N)nc1 | cell-free assay | competition with immobilised ligand | 1 µM | 91.6 |
| COc1ncc2cc3ccccc3nc2c1C#N | cell-free assay | competition with immobilised ligand | 5 µM | 91 |
| CNC(=O)[C@@H]1CC[C@@H](n2c(-c3ccc4cnccc4c3)nc3ccc(C(=O)NCc4cccc(C(N)=O)c4)cc32)C1 | binding | competition with immobilised ligand | 1 µM | 87 |
| c1cnn2ncc(-c3ccnc(N4CCC45COC5)n3)c2c1 | binding | – | 1 µM | 100 |
| FC(F)(F)Oc1cccc(-c2cnc3ccc(-c4ccncc4)nn23)c1 | binding | competition with immobilised ligand | 5 µM | 72 |
| O=C(c1ccc(Nc2ncc(Cl)c(-c3cc4ccccc4s3)n2)cc1)N1CCC(N2CCCC2)CC1 | binding | competition with immobilised ligand | 1 µM | 38 |
| CN(C)c1ncc(F)c(-c2cnn3ncccc23)n1 | binding | – | 1 µM | 100 |
| CN([C@@H]1CCc2c(CC(=O)O)c3ccccc3n2C1)S(=O)(=O)c1ccc(F)cc1 | cell-free assay | competition with immobilised ligand | 1 µM | 100 |
| F[C@@H]1CCN(c2nccc(-c3cnn4ncccc34)n2)C1 | binding | – | 1 µM | 100 |
| CC1=C(C#N)C(c2ccc3c(c2)c(NC(=O)c2ccccc2C)nn3C)C(C#N)=C(C)N1 | cell-free assay | competition with immobilised ligand | 1 µM | 100 |
| c1cncc(-c2cccc(Nc3nccc(NC4CCCCC4)n3)c2)c1 | binding | competition with immobilised ligand | 10 µM | 44 |
